Results: ChEMBL document CHEMBL3616437, “Thiazole compounds with activity against Cryptococcus gattii and Cryptococcus neoformans in vitro” (Eur J Med Chem, 2015)

Columns and labels:
[1] = system: Cryptococcus gattii; assay: Ratio of compound MIC for Cryptococcus gattii ATCC 24065 in presence of amphotericin B to compound MIC for Cryptococcus gattii ATCC 24065 in absence of amphotericin B by checkerboard microtiter test
[2] = system: Cryptococcus gattii species complex; assay: Antifungal activity against Cryptococcus gattii L27/01 assessed as reduction in cell viability at 1.9 uM after 6 to 72 hrs by MTT assay; type: functional, Cryptococcus bacillisporus
[3] = system: Cryptococcus neoformans; assay: Ratio of compound MIC for Cryptococcus neoformans CN31 in presence of fluconazole to compound MIC for Cryptococcus neoformans CN31 in absence of fluconazole by checkerboard microtiter test; type: functional
Summary of the method: (§1)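 Checkerboard microdilution: eight two-fold dilutions of test compound (0.11 to 15.6 µM) crossed with amphotericin B (0.025 to 3.9 µM, in DMSO) or fluconazole (0.48 to 62.5 µM, in water). Inoculum per CLSI M27-A3 in RPMI-MOPS pH 7.0, 1-5 x10^3 cells/mL. Growth 48 to 72 h. Effective MIC is the combination concentration giving complete inhibition. FICs derived from MICs in combination versus alone.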

[4] = system: Cryptococcus gattii species complex; assay: Ratio of compound MIC for Cryptococcus gattii 547/OTTI-97-PI-10 in presence of fluconazole to compound MIC for Cryptococcus gattii 547/OTTI-97-PI-10 in absence of fluconazole by checkerboard microtiter test; type: functional, Cryptococcus bacillisporus
Summary of the method: as §1

[5] = system: Cryptococcus gattii species complex; assay: Ratio of compound MIC for Cryptococcus gattii 196L/03 in presence of amphotericin B to compound MIC for Cryptococcus gattii 196L/03 in absence of amphotericin B by checkerboard microtiter test; type: functional, Cryptococcus bacillisporus
Summary of the method: as §1

[6] = system: Cryptococcus gattii species complex; assay: Ratio of compound MIC for Cryptococcus gattii L27/01 in presence of amphotericin B to compound MIC for Cryptococcus gattii L27/01 in absence of amphotericin B by checkerboard microtiter test; type: functional, Cryptococcus bacillisporus
Summary of the method: as §1

[7] = system: Cryptococcus gattii species complex; assay: Ratio of compound MIC for Cryptococcus gattii 23/10993 in presence of amphotericin B to compound MIC for Cryptococcus gattii 23/10993 in absence of amphotericin B by checkerboard microtiter test; type: functional, Cryptococcus bacillisporus
Summary of the method: as §1

[8] = system: Cryptococcus gattii species complex; assay: Ratio of compound MIC for Cryptococcus gattii 1913ER in presence of fluconazole to compound MIC for Cryptococcus gattii 1913ER in absence of fluconazole by checkerboard microtiter test; type: functional, Cryptococcus bacillisporus
Summary of the method: as §1

[9] = system: Cryptococcus neoformans; assay: Ratio of compound MIC for Cryptococcus neoformans 28JF in presence of fluconazole to compound MIC for Cryptococcus neoformans 28JF in absence of fluconazole by checkerboard microtiter test; type: functional
Summary of the method: as §1

[10] = system: Cryptococcus gattii species complex; assay: Antifungal activity against Cryptococcus gattii LMM818 assessed as reduction in cell viability at 1.9 uM after 6 to 72 hrs by MTT assay; type: functional, Cryptococcus bacillisporus
[11] = system: Cryptococcus gattii species complex; assay: Ratio of compound MIC for Cryptococcus gattii 196L/03 in presence of fluconazole to compound MIC for Cryptococcus gattii 196L/03 in absence of fluconazole by checkerboard microtiter test; type: functional, Cryptococcus bacillisporus
Summary of the method: as §1

[12] = system: Cryptococcus gattii species complex; assay: Ratio of compound MIC for Cryptococcus gattii ICB181 in presence of amphotericin B to compound MIC for Cryptococcus gattii ICB181 in absence of amphotericin B by checkerboard microtiter test; type: functional, Cryptococcus bacillisporus
Summary of the method: as §1

[13] = system: Cryptococcus gattii species complex; assay: Ratio of compound MIC for Cryptococcus gattii 135L/03 in presence of amphotericin B to compound MIC for Cryptococcus gattii 135L/03 in absence of amphotericin B by checkerboard microtiter test; type: functional, Cryptococcus bacillisporus
[14] = system: Cryptococcus gattii species complex; assay: Antifungal activity against Cryptococcus gattii 23/10993 assessed as reduction in cell viability at 1.9 uM after 6 to 72 hrs by MTT assay; type: functional, Cryptococcus bacillisporus
[15] = system: Cryptococcus gattii species complex; assay: Antifungal activity against Cryptococcus gattii 547/OTTI-97-PI-10 assessed as reduction in cell viability at 1.9 uM after 6 to 72 hrs by MTT assay; type: functional, Cryptococcus bacillisporus
[16] = system: Cryptococcus gattii species complex; assay: Ratio of compound MIC for Cryptococcus gattii 547/OTTI-97-PI-10 in presence of amphotericin B to compound MIC for Cryptococcus gattii 547/OTTI-97-PI-10 in absence of amphotericin B by checkerboard microtiter test; type: functional, Cryptococcus bacillisporus
Summary of the method: as §1

[17] = system: Cryptococcus neoformans; assay: Ratio of compound MIC for Cryptococcus neoformans 27JF in presence of amphotericin B to compound MIC for Cryptococcus neoformans 27JF in absence of amphotericin B by checkerboard microtiter test; type: functional
Summary of the method: as §1

[18] = system: Cryptococcus gattii species complex; assay: Ratio of compound MIC for Cryptococcus gattii L28/02 in presence of amphotericin B to compound MIC for Cryptococcus gattii L28/02 in absence of amphotericin B by checkerboard microtiter test; type: functional, Cryptococcus bacillisporus
Summary of the method: as §1

[19] = system: Cryptococcus gattii species complex; assay: Ratio of compound MIC for Cryptococcus gattii L28/02 in presence of fluconazole to compound MIC for Cryptococcus gattii L28/02 in absence of fluconazole by checkerboard microtiter test; type: functional, Cryptococcus bacillisporus
Summary of the method: as §1

[20] = system: Cryptococcus gattii; assay: Ratio of compound MIC for Cryptococcus gattii ATCC 24065 in presence of fluconazole to compound MIC for Cryptococcus gattii ATCC 24065 in absence of fluconazole by checkerboard microtiter test
[21] = system: Cryptococcus gattii species complex; assay: Ratio of compound MIC for Cryptococcus gattii LMM818 in presence of fluconazole to compound MIC for Cryptococcus gattii LMM818 in absence of fluconazole by checkerboard microtiter test; type: functional, Cryptococcus bacillisporus
Summary of the method: as §1

[22] = system: Cryptococcus gattii species complex; assay: Ratio of compound MIC for Cryptococcus gattii 1913ER in presence of amphotericin B to compound MIC for Cryptococcus gattii 1913ER in absence of amphotericin B by checkerboard microtiter test; type: functional, Cryptococcus bacillisporus
Summary of the method: as §1

[23] = system: Cryptococcus neoformans; assay: Ratio of compound MIC for Cryptococcus neoformans ATCC 24067 in presence of amphotericin B to compound MIC for Cryptococcus neoformans ATCC 24067 in absence of amphotericin B by checkerboard microtiter test; type: functional
Summary of the method: as §1

[24] = system: Cryptococcus gattii species complex; assay: Antifungal activity against Cryptococcus gattii 23/10993 assessed as reduction in cell viability at 3.9 uM after 6 to 72 hrs by MTT assay; type: functional, Cryptococcus bacillisporus
[25] = system: Cryptococcus neoformans; assay: Antifungal activity against Cryptococcus neoformans LMM820 assessed as reduction in cell viability at 3.9 uM after 6 to 72 hrs by MTT assay; type: functional
[26] = system: Cryptococcus neoformans; assay: Antifungal activity against Cryptococcus neoformans F10 assessed as reduction in cell viability at 3.9 uM after 6 to 72 hrs by MTT assay; type: functional
[27] = system: Cryptococcus neoformans; assay: Antifungal activity against Cryptococcus neoformans WP assessed as reduction in cell viability at 3.9 uM after 6 to 72 hrs by MTT assay; type: functional
[28] = system: Cryptococcus gattii species complex; assay: Antifungal activity against Cryptococcus gattii L28/02 assessed as reduction in cell viability at 3.9 uM after 6 to 72 hrs by MTT assay; type: functional, Cryptococcus bacillisporus
[29] = system: Cryptococcus gattii; assay: Antifungal activity against Cryptococcus gattii ATCC 24065 assessed as reduction in cell viability at 3.9 uM after 6 to 72 hrs by MTT assay
[30] = system: Cryptococcus neoformans; assay: Antifungal activity against Cryptococcus neoformans ATCC 24067 assessed as reduction in cell viability at 3.9 uM after 6 to 72 hrs by MTT assay; type: functional
[31] = system: Cryptococcus neoformans; assay: Antifungal activity against Cryptococcus neoformans 27JF assessed as reduction in cell viability at 3.9 uM after 6 to 72 hrs by MTT assay; type: functional
[32] = Selectivity index, ratio of IC50 for C57BL/6 mouse peritoneal macrophages to MIC for Cryptococcus gattii ATCC 24065

| Compound | fractional inhibitory concentration index (FICI) [1] | Activity [2] [%] | fractional inhibitory concentration index (FICI) [3] | fractional inhibitory concentration index (FICI) [4] | fractional inhibitory concentration index (FICI) [5] | fractional inhibitory concentration index (FICI) [6] | fractional inhibitory concentration index (FICI) [7] | fractional inhibitory concentration index (FICI) [8] | fractional inhibitory concentration index (FICI) [9] | fractional inhibitory concentration index (FICI) [11] | fractional inhibitory concentration index (FICI) [12] | fractional inhibitory concentration index (FICI) [13] | fractional inhibitory concentration index (FICI) [16] | fractional inhibitory concentration index (FICI) [17] | fractional inhibitory concentration index (FICI) [18] | fractional inhibitory concentration index (FICI) [19] | fractional inhibitory concentration index (FICI) [20] | fractional inhibitory concentration index (FICI) [21] | fractional inhibitory concentration index (FICI) [22] | fractional inhibitory concentration index (FICI) [23] | other results |
| --- | --- | --- | --- | --- | --- | --- | --- | --- | --- | --- | --- | --- | --- | --- | --- | --- | --- | --- | --- | --- | --- |
| COc1ccc(-c2csc(N/N=C(\C)CCO)n2)cc1 | 2.98 | 90 | 4.38 | 3.31 | 9.38 | 4.61 | 3.51 | 2.47 | 1.47 | 1.95 | 9.55 | 4.98 | 2.98 | 2.67 | 2.78 | 1.01 | 0.88 | 2.32 | 2.78 | 2.78 | Activity [10]: 90%; Activity [14]: 90%; Activity [15]: 90% |
| c1ccc(-c2csc(NN=C3CCCC3)n2)cc1 | 1.2 | – | 2.71 | 5.96 | 1.46 | 2.48 | 2.18 | 2.45 | 3.77 | 1.84 | 1.28 | 1.46 | 2.66 | 2.66 | 2.66 | 4.22 | 3.71 | 1.59 | 1.04 | 1.46 | Activity [24]: 80%; Activity [25]: 80%; Activity [26]: 80%; Activity [27]: 80%; Activity [28]: 80%; Activity [29]: 80%; Activity [30]: 80%; Activity [31]: 80% |
| OC(Cn1cncn1)(Cn1cncn1)c1ccc(F)cc1F [FLUCONAZOLE] | – | – | – | – | – | – | – | – | – | – | – | – | – | – | – | – | – | – | – | – | Ratio [32]: 7.87 |
| C(=N\Nc1nc(-c2ccccc2)cs1)/C1CCCCC1 | 1.72 | 90 | 3.97 | 4.47 | 3.97 | 1.34 | 2.67 | 2.09 | 1.99 | 2.47 | 4.98 | 2.67 | 4.74 | 2.58 | 1.34 | 2.47 | 1.58 | 2.47 | 1.47 | 2.67 | Activity [10]: 90%; Activity [14]: 90%; Activity [15]: 90% |
| COc1ccc(-c2csc(N/N=C/C3CCCCC3)n2)cc1 | 2 | – | 2.58 | 3.46 | 1.58 | 2.66 | 2.36 | 2.46 | 4.59 | 2.28 | 1.73 | 1.46 | 2.58 | 2.78 | 2.18 | 4.38 | 2.43 | 1.19 | 1.75 | 2.36 | Ratio [32]: 25.64; Activity [24]: 80%; Activity [25]: 80%; Activity [26]: 80%; Activity [27]: 80%; Activity [28]: 80%; Activity [29]: 80%; Activity [30]: 80%; Activity [31]: 80% |
